Assay results taken from ChEMBL document CHEMBL1153955, “Indolylarylsulfones bearing natural and unnatural amino acids. Discovery of potent inhibitors of HIV-1 non-nucleoside wild type and resistant mutant strains reverse transcriptase and coxsackie B4 virus” (J Med Chem, 2009).

What was measured:
[1] = target: Human immunodeficiency virus type 1 reverse transcriptase (Human immunodeficiency virus 1, UniProt Q72547); test: Inhibition of HIV1 reverse transcriptase p66/p51; conditions: read-out: IC50
Influenza A virus H3N2 [2] = test: Antiviral activity against influenza H3N2 virus in MDCK cells assessed as reduction of virus-induced cytopathicity by MTS method; format: functional, organism-based
[3] = Cytotoxicity against human HeLa cells assessed as drug level causing microscopically detectable alteration of normal cell morphology after 3 days; format: cell-based
Method in brief: (§1)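 Serial compound dilutions added to confluent HeLa or Vero monolayers. MCC = minimum concentration causing microscopically detectable alteration of cell morphology after 3 days of incubation.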

[4] = Cytotoxicity against human HEL cells assessed as drug level causing microscopically detectable alteration of normal cell morphology after 3 days; format: cell-based
[5] = test system: Human immunodeficiency virus 2; test: Antiviral activity against HIV2 ROD in human CEM cells assessed as protection against virus-induced cytopathicity after 4 days; format: functional, organism-based; conditions: Human immunodeficiency virus 2, ROD, CCRF-CEM, 96 h
Method in brief: (§2)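 CEM cells (~3 × 10⁵ cells/mL) infected with ~100 CCID₅₀ per mL of HIV-1 (IIIB) or HIV-2 (ROD), then seeded into wells containing compound dilutions. After 4 days at 37 °C, syncytium (giant cell) formation was examined microscopically. EC₅₀ = concentration protecting CEM cells from HIV cytopathicity by 50%.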

Influenza B virus [6] = test: Antiviral activity against influenza B virus in MDCK cells assessed as reduction of virus-induced cytopathicity by visual cytopathic effect scoring method; format: functional, organism-based
Coxsackievirus B4 [7] = test: Antiviral activity against Coxsackievirus B4 in african green monkey Vero cells assessed as protection against virus-induced cytopathicity; format: functional, organism-based; conditions: Enterovirus B
Method in brief: (§3)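 Confluent cell monolayers inoculated with 100 CCID₅₀ virus. After 1-2 h adsorption, residual virus removed and cultures incubated with varying compound concentrations. Cytopathicity scored once it reached completion in untreated infected controls. EC₅₀ = dose reducing virus-induced cytopathogenicity by 50%.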

[8] = Antiproliferative activity against human Molt4/C8 cells after 3 days; format: cell-based; conditions: MOLT-4, 72 h
Method in brief: (§4)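 Cells seeded at 5 × 10⁴ to 7.5 × 10⁴ cells/200 µL with or without serial compound dilutions; incubated at 37 °C for 2 days (L1210) or 3 days (Molt4/C8, CEM). Cell numbers counted with a Coulter counter. CC₅₀ = concentration reducing proliferation by 50% versus untreated controls, read from plots of cell number (% of control) against concentration. Means of at least two independent experiments.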

Felid alphaherpesvirus 1 = test: Antiviral activity against Feline herpesvirus in feline […] cells assessed as inhibition of virus-induced cytopathicity; format: functional, organism-based
Coxsackievirus B4 [9] = test: Antiviral activity against Coxsackievirus B4 in human HeLa cells assessed as protection against virus-induced cytopathicity; format: functional, organism-based; conditions: Enterovirus B; method in brief: as §3
Human alphaherpesvirus 2 = test: Antiviral activity against HSV2 G in human HEL cells assessed as protection against virus-induced cytopathicity; format: functional, organism-based; conditions: Human alphaherpesvirus 2, strain G; method in brief: as §3
Sindbis virus = test: Antiviral activity against Sindbis virus in african green monkey Vero cells assessed as protection against virus-induced cytopathicity; format: functional, organism-based; method in brief: as §3
[10] = Cytotoxicity against african green monkey Vero cells assessed as drug level causing microscopically detectable alteration of normal cell morphology after 3 days; format: cell-based; conditions: chlorocebus sabaeus; method in brief: as §1
[11] = test system: Respiratory syncytial virus; test: Antiviral activity against RSV Long in human HeLa cells assessed as protection against virus-induced cytopathicity; format: functional, organism-based; method in brief: as §3
CCRF-CEM = test: Antiproliferative activity against human CEM cells after 3 days; format: cell-based; conditions: 72 h; method in brief: as §4
Human alphaherpesvirus 1 [12] = test: Antiviral activity against thymidine kinase deficient and acyclovir resistant HSV1 KOS in human HEL cells assessed as protection against virus-induced cytopathicity; format: functional, organism-based; conditions: Human alphaherpesvirus 1, KOS
[13] = test system: Vesicular stomatitis virus; test: Antiviral activity against VSV in human HEL cells assessed as protection against virus-induced cytopathicity; format: functional, organism-based
[14] = Cytotoxicity against MDCK cells assessed as drug level causing microscopically detectable alteration of normal cell morphology; format: cell-based, Canis lupus familiaris; conditions: dog
[15] = test system: Vesicular stomatitis virus; test: Antiviral activity against VSV in human HeLa cells assessed as protection against virus-induced cytopathicity; format: functional, organism-based
Feline coronavirus = test: Antiviral activity against Feline coronavirus in feline […] cells assessed as inhibition of virus-induced cytopathicity; format: functional, organism-based; conditions: Alphacoronavirus 1
Influenza A virus [16] = test: Antiviral activity against influenza H1N1 virus in MDCK cells assessed as reduction of virus-induced cytopathicity by MTS method; format: functional, organism-based; conditions: Influenza A virus, H1N1, MDCK
Influenza A virus H3N2 [17] = test: Antiviral activity against influenza H3N2 virus in MDCK cells assessed as reduction of virus-induced cytopathicity by visual cytopathic effect scoring method; format: functional, organism-based
[18] = test system: Mammalian orthoreovirus 1; test: Antiviral activity against Reovirus 1 in african green monkey Vero cells assessed as protection against virus-induced cytopathicity; format: functional, organism-based; conditions: Mammalian orthoreovirus 1, Vero; method in brief: as §3
[19] = Cytotoxicity against feline CRFK cells by MTS assay; format: cell-based, Felis catus; conditions: cat
L1210 = test: Antiproliferative activity against mouse L1210 cells after 2 days; format: cell-based; conditions: L1210, 48 h; method in brief: as §4
[20] = Cytotoxicity against MDCK cells by MTS assay; format: cell-based, Canis lupus familiaris; conditions: dog
Influenza B virus [21] = test: Antiviral activity against influenza B virus in MDCK cells assessed as reduction of virus-induced cytopathicity by MTS method; format: functional, organism-based
[22] = target: Human immunodeficiency virus type 1 reverse transcriptase (Human immunodeficiency virus 1, UniProt Q72547, Y181I); test: Inhibition of HIV1 reverse transcriptase p66/p51 Y181I mutant; conditions: read-out: IC50
Method in brief: (§5)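 Substrate was 0.5 µg poly(rA)/oligo(dT) 10:1 (0.3 µM 3′-OH ends) with 10 µM [³H]dTTP, at 37 °C. Acid-precipitable radioactivity was counted on GF/C filters after TCA washes.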

Human alphaherpesvirus 1 [23] = test: Antiviral activity against HSV1 KOS in human HEL cells assessed as protection against virus-induced cytopathicity; format: functional, organism-based; conditions: Human alphaherpesvirus 1, KOS
[24] = test system: Human immunodeficiency virus 1; test: Antiviral activity against HIV1 3B in human CEM cells assessed as protection against virus-induced cytopathicity after 4 days; format: functional, organism-based; conditions: Human immunodeficiency virus 1, 3B, CCRF-CEM, 96 h; method in brief: as §2
Vaccinia virus = test: Antiviral activity against Vaccinia virus Lederle in human HEL cells assessed as protection against virus-induced cytopathicity; format: functional, organism-based; conditions: Orthopoxvirus vaccinia
Influenza A virus [25] = test: Antiviral activity against influenza H1N1 virus in MDCK cells assessed as reduction of virus-induced cytopathicity by visual cytopathic effect scoring method; format: functional, organism-based
Punta Toro virus = test: Antiviral activity against Punta Toro virus in african green monkey Vero cells assessed as protection against virus-induced cytopathicity; format: functional, organism-based; method in brief: as §3
[26] = target: Human immunodeficiency virus type 1 reverse transcriptase (Human immunodeficiency virus 1, UniProt Q72547, K103N); test: Inhibition of HIV1 reverse transcriptase p66/p51 K103N mutant; conditions: read-out: IC50; method in brief: as §5
Human respirovirus 3 = test: Antiviral activity against Parainfluenza virus type 3 in african green monkey Vero cells assessed as protection against virus-induced cytopathicity; format: functional, organism-based; conditions: Human respirovirus 3, Vero; method in brief: as §3
[27] = target: Human immunodeficiency virus type 1 reverse transcriptase (Human immunodeficiency virus 1, UniProt Q72547, L100I); test: Inhibition of HIV1 reverse transcriptase p66/p51 L100I mutant; conditions: read-out: IC50; method in brief: as §5

Row | SMILES | IC50 [1] [µM] | EC50 (Influenza A virus H3N2 [2]) [µM] | MCC at 72 h [3] [µM] | MCC at 72 h [4] [µM] | EC50 [5] [µM] | EC50 (Influenza B virus [6]) [µM] | EC50 (Coxsackievirus B4 [7]) [µM] | IC50 [8] [µM] | EC50 (Felid alphaherpesvirus 1) [µM] | EC50 (Coxsackievirus B4 [9]) [µM] | EC50 (Human alphaherpesvirus 2) [µM] | EC50 (Sindbis virus) [µM] | MCC at 72 h [10] [µM] | EC50 [11] [µM] | IC50 (CCRF-CEM) [µM] | EC50 (Human alphaherpesvirus 1 [12]) [µM] | EC50 [13] [µM] | MCC [14] [µM] | EC50 [15] [µM] | EC50 (Feline coronavirus) [µM] | further results
1 | Cc1cc(C)cc(S(=O)(=O)c2c(C(=O)NC(C)CC(N)=O)[nH]c3ccc(Cl)c(F)c23)c1 (stereo not drawn) | 0.359 | > 4 | 100 | 100 | > 10 | > 4 | > 20 | 25 | > 20 | 9 | > 20 | > 20 | 100 | 20 | 27 | > 20 | > 20 | 20 | > 20 | > 20 | EC50 (Influenza A virus [16]): > 4 µM; EC50 (Influenza A virus H3N2 [17]): > 4 µM; EC50 [18]: > 20 µM; CC50 [19]: 42.6 µM; IC50 (L1210): 42 µM; CC50 [20]: 6.2 µM; EC50 (Influenza B virus [21]): > 4 µM; IC50 [22]: > 40 µM; EC50 (Human alphaherpesvirus 1 [23]): > 20 µM; EC50 [24]: 0.0046 µM; EC50 (Vaccinia virus): > 20 µM; EC50 (Influenza A virus [25]): > 4 µM; EC50 (Punta Toro virus): > 20 µM; IC50 [26]: 3.39 µM; EC50 (Human respirovirus 3): > 20 µM; IC50 [27]: 0.39 µM
2 | Cc1cc(C)cc(S(=O)(=O)c2c(C(=O)NC(C)CC(N)=O)[nH]c3ccc([N+](=O)[O-])cc23)c1 (stereo not drawn) | 0.033 | > 4 | 100 | 20 | > 10 | > 4 | > 20 | 41 | > 20 | ≥ 20 | > 4 | > 20 | 100 | > 20 | 36 | > 4 | > 4 | 20 | > 20 | > 20 | EC50 (Influenza A virus [16]): > 4 µM; EC50 (Influenza A virus H3N2 [17]): > 4 µM; EC50 [18]: > 20 µM; CC50 [19]: 21.1 µM; IC50 (L1210): 37 µM; CC50 [20]: > 100 µM; EC50 (Influenza B virus [21]): > 4 µM; IC50 [22]: 11.9 µM; EC50 (Human alphaherpesvirus 1 [23]): > 4 µM; EC50 [24]: 0.0051 µM; EC50 (Vaccinia virus): > 4 µM; EC50 (Influenza A virus [25]): > 4 µM; EC50 (Punta Toro virus): > 20 µM; IC50 [26]: 1.09 µM; EC50 (Human respirovirus 3): > 20 µM; IC50 [27]: 0.191 µM
3 | Cc1cc(C)cc(S(=O)(=O)c2c(C(=O)NCC(N)=O)[nH]c3ccc(Cl)c(F)c23)c1 | 0.025 | > 4 | 100 | 100 | > 10 | > 4 | > 20 | 34 | > 20 | 9 | > 20 | > 20 | > 100 | 16 | 31 | > 20 | > 20 | 20 | > 20 | > 20 | EC50 (Influenza A virus [16]): > 4 µM; EC50 (Influenza A virus H3N2 [17]): > 4 µM; EC50 [18]: > 20 µM; CC50 [19]: 71 µM; IC50 (L1210): 53 µM; CC50 [20]: 7.6 µM; EC50 (Influenza B virus [21]): > 4 µM; IC50 [22]: 2.46 µM; EC50 (Human alphaherpesvirus 1 [23]): > 20 µM; EC50 [24]: 0.0031 µM; EC50 (Vaccinia virus): > 20 µM; EC50 (Influenza A virus [25]): > 4 µM; EC50 (Punta Toro virus): > 20 µM; IC50 [26]: 1.04 µM; EC50 (Human respirovirus 3): > 20 µM; IC50 [27]: 0.319 µM
